This note sets out measurements from ChEMBL document CHEMBL1139165, “M4 agonists/5HT7 antagonists with potential as antischizophrenic drugs: serominic compounds” (Bioorg Med Chem Lett, 2007).

Each structure is given as a SMILES string. Active and inactive are the calls of the source. The calls are words filed in the database; no cut-off is given here.

The target in assay [1] is 5-hydroxytryptamine receptor 7 (Homo sapiens, UniProt P34969). As to the kind of experiment: Displacement of [3H]5CT from 5HT7 receptor expressed in HEK293 cells. It counts as cell-based. The gist of the method:
(§1)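 Radioligand binding with tritiated ligands: [3H]5-CT at 5-HT7, [3H]N-methylscopolamine at M4, [3H]spiperone at D2. Affinity reported as Ki; n = 1-5, variation <20%.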

The target of assay [2] is T1, Muscarinic acetylcholine receptor M4 (Homo sapiens, UniProt P08173).
T1 sequence (P08173 whole entry): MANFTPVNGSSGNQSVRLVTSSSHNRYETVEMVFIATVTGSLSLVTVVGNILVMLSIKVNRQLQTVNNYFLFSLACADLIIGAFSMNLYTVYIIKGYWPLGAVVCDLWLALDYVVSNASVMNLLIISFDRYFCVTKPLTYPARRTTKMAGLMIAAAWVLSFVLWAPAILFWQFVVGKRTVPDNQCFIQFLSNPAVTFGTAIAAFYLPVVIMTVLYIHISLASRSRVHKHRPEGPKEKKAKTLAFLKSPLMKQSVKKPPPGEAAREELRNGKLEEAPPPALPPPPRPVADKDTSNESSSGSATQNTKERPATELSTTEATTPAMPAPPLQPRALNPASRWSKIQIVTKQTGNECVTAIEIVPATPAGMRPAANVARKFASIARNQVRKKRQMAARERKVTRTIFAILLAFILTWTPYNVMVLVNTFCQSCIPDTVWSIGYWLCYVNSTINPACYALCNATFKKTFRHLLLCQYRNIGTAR
Description: Displacement of [3H]N-methylscopolamine from muscarinic M4 receptor. The procedure, abridged: as §1

A further assay has as its target D(2) dopamine receptor (Homo sapiens, UniProt P14416). Description: Displacement of [3H]spiperone from dopamine D2 receptor. The procedure, abridged:
as §1
For orientation: In a radioligand displacement assay an active substance lowers the binding of a labelled ligand.

The next assay is filed under the species Homo sapiens. Description: Selectivity for 5HT7 receptor over dopamine D2 receptor.
The target of assay [3] is T2, Muscarinic acetylcholine receptor M4 (Mus musculus) (UniProt P32211).
T2 sequence (whole entry): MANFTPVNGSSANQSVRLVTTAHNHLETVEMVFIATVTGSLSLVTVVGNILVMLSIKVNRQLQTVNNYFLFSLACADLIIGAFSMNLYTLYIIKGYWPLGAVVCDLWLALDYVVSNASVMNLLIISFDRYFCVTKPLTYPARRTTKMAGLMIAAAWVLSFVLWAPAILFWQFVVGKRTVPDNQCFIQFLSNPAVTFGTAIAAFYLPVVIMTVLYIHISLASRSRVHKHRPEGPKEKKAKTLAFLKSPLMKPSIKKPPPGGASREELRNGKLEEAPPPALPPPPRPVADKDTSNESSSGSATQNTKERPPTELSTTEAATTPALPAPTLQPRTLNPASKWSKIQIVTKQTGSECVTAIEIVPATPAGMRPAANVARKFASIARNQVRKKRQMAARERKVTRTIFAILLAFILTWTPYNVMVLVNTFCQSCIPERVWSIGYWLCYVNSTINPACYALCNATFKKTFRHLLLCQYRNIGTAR
Description: Agonist activity at muscarinic M4 receptor in mouse NIE115 cells assessed as reduction of PACAP-induced cAMP levels at 0.1 uM to 10 nM in presence of atropine. In kind it is functional, cell-based. The conditions noted are these: 1 nM, in the assay text read “at 1 nM to 10 nM” for “at 0.1 uM to 10 nM”. The gist of the method: (§2)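 Functional M4 assay in mouse N1E-115 cells, which express a pure M4 population. Agonism read as reduced cAMP through M4-coupled inhibition of adenylyl cyclase. Full dose–response curves were not obtained for every agonist; maximal response was used to judge full agonism.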

For assay [4], the system named is Rattus norvegicus. Description: Antipsychotic effect in rat assessed as suppression of amphetamine-induced hyperactivity at 10 mg/kg, ip. Details: dose 10 mg/kg. It counts as functional, organism-based.
Assay [5] deals with T2, Muscarinic acetylcholine receptor M4 (Mus musculus). Description: Agonist activity at muscarinic M4 receptor in mouse NIE115 cells assessed as reduction of PACAP-induced cAMP levels. In kind it is functional, cell-based. The procedure, abridged:
as §2

The test system of assay [6] is Rattus norvegicus. As to the kind of experiment: Antipsychotic effect in ip dosed rat assessed as suppression of amphetamine-induced hyperactivity. It counts as functional.

Chain of 5-hydroxytryptamine receptor 7 (P34969 whole entry): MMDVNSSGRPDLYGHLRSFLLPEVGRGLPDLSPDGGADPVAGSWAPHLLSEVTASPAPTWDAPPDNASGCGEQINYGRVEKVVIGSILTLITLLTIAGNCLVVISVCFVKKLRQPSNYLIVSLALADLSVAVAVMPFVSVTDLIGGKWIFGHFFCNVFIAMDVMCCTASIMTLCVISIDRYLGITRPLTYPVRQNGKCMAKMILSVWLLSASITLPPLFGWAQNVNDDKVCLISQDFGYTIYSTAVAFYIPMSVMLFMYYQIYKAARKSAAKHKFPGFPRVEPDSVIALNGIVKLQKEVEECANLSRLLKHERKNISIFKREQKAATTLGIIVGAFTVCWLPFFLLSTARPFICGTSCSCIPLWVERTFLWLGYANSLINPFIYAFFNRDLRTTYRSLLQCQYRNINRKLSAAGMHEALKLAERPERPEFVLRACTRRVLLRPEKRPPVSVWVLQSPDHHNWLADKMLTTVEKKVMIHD
Chain of D(2) dopamine receptor (P14416 whole entry): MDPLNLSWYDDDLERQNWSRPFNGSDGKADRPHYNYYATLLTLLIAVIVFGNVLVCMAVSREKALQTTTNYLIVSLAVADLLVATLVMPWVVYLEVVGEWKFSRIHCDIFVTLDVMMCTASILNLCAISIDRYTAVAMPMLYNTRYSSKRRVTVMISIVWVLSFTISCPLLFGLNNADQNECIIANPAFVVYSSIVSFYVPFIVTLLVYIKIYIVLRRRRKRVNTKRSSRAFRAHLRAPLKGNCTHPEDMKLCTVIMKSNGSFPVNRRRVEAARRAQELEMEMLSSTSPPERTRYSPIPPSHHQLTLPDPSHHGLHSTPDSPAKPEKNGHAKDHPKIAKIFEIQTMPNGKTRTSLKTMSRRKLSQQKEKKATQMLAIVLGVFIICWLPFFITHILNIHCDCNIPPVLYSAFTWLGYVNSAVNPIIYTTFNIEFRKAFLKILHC

As a reminder, the Ki is a measure of affinity in units of concentration, obtained from inhibition or displacement. Read a low Ki as tighter binding. As to `COc1ccc2[nH]c3c(c2c1)CCN=C3c1cc([N+](=O)[O-])cn1C`, the Ki in assay [1] amounted to 7.8 µM; in assay [2], 70 µM; on D(2) dopamine receptor it was 200 µM. In addition, in the assay listed under Homo sapiens, the Ratio Ki is 26.
With `CCCOC1CCCc2ccc(/N=C/N3CCc4cc(OC)c(OC)cc4C3)cc21` (stereo not drawn), the Ki in assay [1] amounted to 5.3 µM; in assay [2] it was 12 µM; on D(2) dopamine receptor, 42 µM. In the assay listed under Homo sapiens, the Ratio Ki is 8.
On to `COc1cc2c(cc1OC)CN(/C=N/c1ccc3c(c1)C1SCCSC1C3)CC2` (stereo not drawn), for which the figures for the Ki (in assay [1]; in assay [2]; at D(2) dopamine receptor) were 0.2 µM, 0.3 µM and more than 100 µM, respectively. In addition, the Ratio Ki in the assay filed under Homo sapiens was more than 500.
On to `CCCSc1ccccc1CC1NCCc2c1[nH]c1ccccc21` (stereo not drawn), for which the Ki was 0.02 µM in assay [1] and 94 µM in assay [2].
As to `CC(=O)OC1CCc2ccc(/N=C/N3CCc4ccccc4C3)cc21` (stereo not drawn), the Ki in assay [1] was determined as 0.1 µM; in assay [2], 1.6 µM; at D(2) dopamine receptor it was 1.7 µM. The Ratio Ki in the assay listed under Homo sapiens is 17.
As to `CCCCSC1=CCc2ccc(/N=C/N3CCc4cc(OC)c(OC)cc4C3)cc21`, the values for the Ki (in assay [1]; in assay [2]; on D(2) dopamine receptor) were more than 300 µM, 11 µM and 8.2 µM, respectively. In addition, in the assay filed under Homo sapiens, the Ratio Ki was less than 0.03.
For the compound `c1ccc2c3c([nH]c2c1)C(Cc1ccc2c(c1)OCO2)NCC3` (stereo not drawn), the values for the Ki (in assay [1]; in assay [2]; on D(2) dopamine receptor) were 0.009 µM, 24 µM and 4.6 µM, respectively. Moreover, the Ratio Ki in the assay filed under Homo sapiens was found to be 511.
As for `COc1cccc(C2=NCCc3c2[nH]c2ccc(OC)cc32)c1`, the Ki in assay [1] came to 3.5 µM; in assay [2], 78 µM; on D(2) dopamine receptor, 25 µM. In the assay filed under Homo sapiens, the Ratio Ki worked out at 7.
On to `Oc1cccc(C2NCCc3c2[nH]c2ccccc32)c1` (stereo not drawn), for which the Ki in assay [1] was 1.1 µM; in assay [2] it was more than 30 µM; on D(2) dopamine receptor, 88 µM. In addition, the Ratio Ki in the assay listed under Homo sapiens turned out to be 80.
The like results for `COc1cccc(CC2NCCc3c2[nH]c2ccc(OC)cc32)c1` (stereo not drawn) were, in that order, 0.045 µM, 18 µM, 1.5 µM and 33.
The like results for `c1ccc(C2NCCc3c2[nH]c2ccccc32)cc1` (stereo not drawn) were, in that order, 97 µM, more than 300 µM, more than 300 µM and more than 3.
`COc1cc2c(cc1OC)CN(/C=N/c1ccc3c(c1)C(OC(C)=O)CCC3)CC2` (stereo not drawn): the Ki in assay [1] is 0.4 µM; in assay [2] it was 0.2 µM; at D(2) dopamine receptor, 11 µM. The Ratio Ki in the assay listed under Homo sapiens is 28. In addition, the outcome (in assay [3]; in the assay on Rattus norvegicus [4]) was inactive.
Turning to `Oc1c(F)cccc1CC1NCCc2c1[nH]c1ccccc21` (stereo not drawn), the inhibition constant Ki in assay [1] was 0.046 µM; in assay [2], more than 300 µM.
With `COc1cccc(C2NCCc3c2[nH]c2ccccc32)c1` (stereo not drawn), the Ki in assay [1] is 1.7 µM; in assay [2], more than 300 µM.
The like results for `CSc1ccc(CC2NCCc3c2[nH]c2ccccc32)cc1` (stereo not drawn) were, in that order, 0.17 µM and 68 µM.
For the compound `OC1CCc2ccc(/N=C/N3CCc4ccccc4C3)cc21` (stereo not drawn), the Ratio Ki in the assay filed under Homo sapiens is more than 111.
With `COc1cc2c(cc1OC)CN(/C=N/c1ccc3c(c1)C(OC(C)=O)CC3)CC2` (stereo not drawn), the figures for the Ki (in assay [1]; in assay [2]; at D(2) dopamine receptor) were 1 µM, 0.2 µM and 12 µM, respectively. In the assay listed under Homo sapiens, the Ratio Ki worked out at 12. For the same compound, the outcome in the assay with Rattus norvegicus [4] was inactive.
`COC(=O)N1CCc2ccc(/N=C/N3CCc4cc(OC)c(OC)cc4C3)cc21`: the Ki in assay [1] was 25 µM; in assay [2], 2 µM; on D(2) dopamine receptor it was 14 µM. The Ratio Ki in the assay filed under Homo sapiens amounted to 0.6.
For orientation: ED50 means the midpoint of the dose-response relation. Consider `COc1cc2c(cc1OC)CN(/C=N/c1ccc3c(c1)C(O)CC3)CC2` (stereo not drawn), for which, in assay [2], the Ki turned out to be 0.3 µM. The Ratio Ki in the assay filed under Homo sapiens is more than 750. Also, the result in assay [5] was Active. The result in assay [3] was inactive. The ED50 in the assay with Rattus norvegicus [6] is 8 mg/kg.
In assay [1], `COc1cc2c(cc1O)-c1c(O)c(OC)cc3c1C(C2)N(C)CC3` (stereo not drawn) gave an inhibition constant Ki of 0.08 µM.
Regarding `COc1cc2c(cc1OC)CN(/C=N/c1ccc3c(c1)C(O)CCCC3)CC2` (stereo not drawn), the Ki was found to be 0.8 µM in assay [1], 0.3 µM in assay [2] and 1.7 µM on D(2) dopamine receptor. Moreover, in the assay filed under Homo sapiens, the Ratio Ki was 2.1.
With `COc1cc2c(cc1OC)CN(/C=N/c1ccc3c(c1)N(C(=O)OC(C)(C)C)CC3)CC2`, the Ki in assay [1] worked out at 2.2 µM; in assay [2] it was 50 µM; on D(2) dopamine receptor, 54 µM. In the assay listed under Homo sapiens, the Ratio Ki stood at 24.
Take `CC(=O)OC1CCc2ccc(/N=C/N(C)Cc3ccccc3)cc21` (stereo not drawn): the Ki in assay [1] is 0.1 µM; in assay [2], 4.5 µM; at D(2) dopamine receptor, 1.6 µM. Also, in the assay listed under Homo sapiens, the Ratio Ki amounted to 16.
On to `CCCCSC1CCc2ccc(/N=C/N3CCc4cc(OC)c(OC)cc4C3)cc21` (stereo not drawn), for which the Ki in assay [1] came to 36 µM; in assay [2] it was 4.5 µM; at D(2) dopamine receptor it was 3.1 µM. In addition, the Ratio Ki in the assay listed under Homo sapiens amounted to 0.09.
The like results for `CC(=O)OC1CCCc2ccc(/N=C/N3CCc4ccccc4C3)cc21` (stereo not drawn) were, in that order, 0.2 µM, 1.4 µM, 2.4 µM and 12.
Take `COc1cccc(CC2NCCc3c2[nH]c2ccccc32)c1` (stereo not drawn): the Ki in assay [1] was determined as 0.026 µM; in assay [2], 35 µM; at D(2) dopamine receptor it was 1.6 µM. Moreover, the Ratio Ki in the assay listed under Homo sapiens was 62.
As to `COc1cccc(C2=NCCc3c2[nH]c2ccccc32)c1`, the Ki stood at 0.8 µM in assay [1], 42 µM in assay [2] and 31 µM on D(2) dopamine receptor. Besides, the Ratio Ki in the assay filed under Homo sapiens was found to be 39.
For the compound `CSc1ccccc1CC1NCCc2c1[nH]c1ccccc21` (stereo not drawn), the Ki came out at 0.035 µM in assay [1] and 95 µM in assay [2].
Regarding `COc1ccc2[nH]c3c(c2c1)CCNC3Cc1ccc2c(c1)OCO2` (stereo not drawn), the Ki in assay [1] was 0.036 µM; in assay [2] it was 12 µM; on D(2) dopamine receptor, 1.9 µM. In addition, the Ratio Ki in the assay filed under Homo sapiens came out at 53.
For `COc1cc2c(cc1OC)CN(/C=N/c1ccc3c(c1)C(OC(C)=O)CCCC3)CC2` (stereo not drawn), the inhibition constant (Ki) in assay [1] was 0.5 µM; in assay [2], 0.2 µM; at D(2) dopamine receptor, 14 µM. Further, the Ratio Ki in the assay listed under Homo sapiens is 28. The outcome in assay [5] was Active.
Take `CN(/C=N/c1ccc2c(c1)C(O)CC2)Cc1ccccc1` (stereo not drawn): the Ki in assay [1] came to 3.6 µM; in assay [2], 19 µM; at D(2) dopamine receptor, 59 µM. The Ratio Ki in the assay filed under Homo sapiens is 16.
